Values after ≈ are worked out from the molar mass of the structure shown.
Columns and labels:
[1] = system: Staphylococcus aureus; test: Antibacterial activity against methicillin resistant Staphylococcus aureus ATCC BAA-44 after 18 hrs by broth microdilution method; format: functional; settings: ATCC BAA-44, 18 h
Method in brief: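 Compound alone, MIC by standard CLSI broth microdilution; lowest concentration with no growth, reported in μg/mL; confirmed in triplicate.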

[2] = system: Staphylococcus aureus; test: Potentiation of cefazolin induced antibacterial activity against methicillin resistant Staphylococcus aureus ATCC BAA-44 assessed as minimum resensitizing concentration after 18 hrs by broth microdilution method; format: functional; settings: ATCC BAA-44, 18 h, read-out: MEC
Method in brief: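 Compound titrated in the presence of cefazolin at its CLSI breakpoint (8 μg/mL); MRC is the compound concentration at which no overnight growth occurs, in μg/mL; confirmed in triplicate.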

[3] = system: HeLa; test: Cytotoxicity against human HeLa cells assessed as cell growth inhibition measured after 24 hrs by Celltiter Glo luminescent assay; format: cell-based; settings: hela, 24 h
[4] = system: Staphylococcus aureus; test: Ratio of MIC for antibacterial activity against methicillin resistant Staphylococcus aureus ATCC BAA-44 to MEC for potentiation of cefazolin induced antibacterial activity against methicillin resistant Staphylococcus aureus ATCC BAA-44; format: functional
Method in brief: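 Compound MIC alone (CLSI broth microdilution) divided by its MRC with cefazolin at the 8 μg/mL breakpoint, both against MRSA BAA-44; each confirmed in triplicate.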

Row | Structure (SMILES) | MIC [1] [mg/L] | minimal effective concentration [2] [µg/mL] | GI50 [3] [mg/L] | Ratio [4]
1 | Clc1ccc2nc(N3CCc4c([nH]c5cccc(Cl)c45)C3)sc2c1 | > 16 | 16 |  | 
2 | Clc1ccc2nc(N3CCc4c([nH]c5ccc(Br)cc45)C3)sc2c1 | 4 (≈ 9.55 µM) | 1 |  | 
3 | Nc1ccc2nc(N3CCc4c([nH]c5ccc(Cl)cc45)C3)sc2c1 |  | > 64 |  | 
4 | Cl.Nc1cc(C(F)(F)F)c2nc(N3CCc4c([nH]c5ccc(Cl)cc45)C3)sc2c1 | 16 | 2 | 32 | 
5 | FC(F)(F)c1ccc(NC(=S)N2CCc3c([nH]c4ccc(Cl)cc34)C2)cc1 | 2 (≈ 4.88 µM) | 1 |  | 2
6 | Oc1cc(Cl)c2nc(N3CCc4c([nH]c5ccc(Cl)cc45)C3)sc2c1 | > 32 | 8 | 5.5 (≈ 14.1 µM) | 
7 | CCOC(=O)c1ccc2nc(N3CCc4c([nH]c5ccc(Cl)cc45)C3)sc2c1 |  | > 64 |  | 
8 | Clc1ccc2[nH]c3c(c2c1)CCN(c1nc2c(Cl)cccc2s1)C3 | > 64 | 2 | 27.7 (≈ 74 µM) | 32
9 | Clc1ccc2[nH]c3c(c2c1)CCN(c1nc2ccc(Br)cc2s1)C3 | > 64 | 2 | 5.1 (≈ 12.2 µM) | 
10 | COCOCC1CN(c2nc3ccc(Cl)cc3s2)Cc2[nH]c3ccc(Cl)cc3c21 (racemic) |  | 2 | 7 (≈ 15.6 µM) | 
11 | COC(=O)C1CN(c2nc3ccc(Cl)cc3s2)Cc2[nH]c3ccc(Cl)cc3c21 (racemic) | > 32 | 1 | 6.6 (≈ 15.3 µM) | 32
12 | Clc1ccc2[nH]c3c(c2c1)CCN(c1nc2c(Cl)c(Cl)c(Cl)cc2s1)C3 | 2 (≈ 4.51 µM) | 1 | 11.7 (≈ 26.4 µM) | 
13 | FC(F)(F)c1ccc2nc(N3CCc4c([nH]c5ccc(Cl)cc45)C3)oc2c1 |  | > 64 |  | 0
14 | FC(F)(F)Oc1ccc2nc(N3CCc4c([nH]c5ccc(Cl)cc45)C3)sc2c1 |  | 1 | 7.3 (≈ 17.2 µM) | 0
15 | Clc1ccc2nc(N3CCc4c([nH]c5ccc(Cl)cc45)C3)oc2c1 |  | > 64 |  | 0
16 | FC(F)(F)c1cc(Br)cc2sc(N3CCc4c([nH]c5ccc(Cl)cc45)C3)nc12 | 4 (≈ 8.22 µM) | 0.5 | 5.9 (≈ 12.1 µM) | 
17 | NCCNCC1CN(c2nc3ccc(Cl)cc3s2)Cc2[nH]c3ccc(Cl)cc3c21 (racemic) |  | 2 | 2.4 (≈ 5.38 µM) | 
18 | Cn1c(N2CCc3c([nH]c4ccc(Cl)cc34)C2)nc2ccc(C(F)(F)F)cc21 |  | > 64 |  | 
19 | Cc1ccc2nc(N3CCc4c([nH]c5ccc(Cl)cc45)C3)sc2c1 |  | > 64 |  | 0
20 | Clc1cc(Cl)c2nc(N3CCc4c([nH]c5ccc(Cl)cc45)C3)sc2c1 | 2 (≈ 4.89 µM) | 1 | 16.1 (≈ 39.4 µM) | 
21 | S=C(Nc1ccc(Cl)cc1)N1CCc2c([nH]c3ccc(Cl)cc23)C1 | 4 (≈ 10.6 µM) | 2 |  | 2
22 | Clc1ccc2c3c([nH]c2c1)CN(c1nc2ccc(Cl)cc2s1)CC3 |  | > 64 |  | 
23 | N=CNCC1CN(c2nc3ccc(Cl)cc3s2)Cc2[nH]c3ccc(Cl)cc3c21 (racemic) | 4 (≈ 9.29 µM) | 2 | 3.8 (≈ 8.83 µM) | 
24 | Clc1ccc2[nH]c3c(c2c1)CCN(c1nc2ccccc2s1)C3 |  | > 64 |  | 0
25 | Cn1c(N2CCc3c([nH]c4ccc(Cl)cc34)C2)nc2ccc(Cl)cc21 |  | > 64 |  | 

Row | Structure (SMILES) | MIC [1] [mg/L] | minimal effective concentration [2] [µg/mL] | GI50 [3] [mg/L] | Ratio [4]
26 | OCC1CN(c2nc3ccc(Cl)cc3s2)Cc2[nH]c3ccc(Cl)cc3c21 (racemic) |  | 2 | 10.8 (≈ 26.7 µM) | 
27 | FC(F)(F)Oc1ccc(NC(=S)N2CCc3c([nH]c4ccc(Cl)cc34)C2)cc1 |  | 1 |  | 2
28 | CN(C)C(=O)C1CN(c2nc3ccc(Cl)cc3s2)Cc2[nH]c3ccc(Cl)cc3c21 (racemic) |  | > 32 |  | 0
29 | COc1ccc2[nH]c3c(c2c1)CCN(c1nc2ccc(Cl)cc2s1)C3 |  | > 64 |  | 
30 | Cl.NCC(=O)Nc1cc(Cl)c2nc(N3CCc4c([nH]c5ccc(Cl)cc45)C3)sc2c1 |  | 2 | 14.8 | 
31 | Fc1ccc2[nH]c3c(c2c1)CCN(c1nc2ccc(Cl)cc2s1)C3 |  | > 64 |  | 
32 | NCCOc1cc(Cl)c2nc(N3CCc4c([nH]c5ccc(Cl)cc45)C3)sc2c1 | 8 (≈ 18.5 µM) | 4 |  | 
33 | CNc1cc(C(F)(F)F)c2nc(N3CCc4c([nH]c5ccc(Cl)cc45)C3)sc2c1 | > 32 | 2 | 15.4 (≈ 35.2 µM) | 
34 | Clc1ccc2[nH]c3c(c2c1)CCN(c1nc2c(Cl)cc(Br)cc2s1)C3 | > 32 | 8 | 22 (≈ 48.5 µM) | 
35 | COc1cc(Cl)c2nc(N3CCc4c([nH]c5ccc(Cl)cc45)C3)sc2c1 |  | > 32 |  | 
36 | FC(F)(F)c1cnc2nc(N3CCc4c([nH]c5ccc(Cl)cc45)C3)sc2c1 |  | > 64 |  | 
37 | C[N+](C)(C)CC1CN(c2nc3ccc(Cl)cc3s2)Cc2[nH]c3ccc(Cl)cc3c21.[I-] (racemic) | 8 | 4 | 18 | 
38 | Cl.NCCNc1cc(C(F)(F)F)c2nc(N3CCc4c([nH]c5ccc(Cl)cc45)C3)sc2c1 |  | 1 | 7.4 | 
39 | Clc1ccc2sc(N3CCc4c([nH]c5ccc(Cl)cc45)C3)nc2c1 |  | > 64 |  | 0
40 | Clc1ccc2[nH]c3c(c2c1)CCN(c1nc2ccccc2o1)C3 |  | > 64 |  | 0
41 | CCn1c2c(c3cc(Cl)ccc31)CCN(c1nc3ccc(Cl)cc3s1)C2 |  | > 64 |  | 
42 | CN(C)CC1CN(c2nc3ccc(Cl)cc3s2)Cc2[nH]c3ccc(Cl)cc3c21 (racemic) | 2 (≈ 4.64 µM) | 1 | 5.2 (≈ 12.1 µM) | 
43 | CCOC(=O)C1c2[nH]c3ccc(Cl)cc3c2CCN1c1nc2ccc(Cl)cc2s1 (configuration not stated) |  | > 64 |  | 
44 | Cl.NCCSCC1CN(c2nc3ccc(Cl)cc3s2)Cc2[nH]c3ccc(Cl)cc3c21 (racemic) |  | 1 | 3.8 | 
45 | Clc1ccc2[nH]c3c(c2c1)CCN(c1nc2ncccc2s1)C3 |  | > 64 |  | 
46 | FC(F)(F)c1ccc2nc(N3CCc4c([nH]c5ccc(Cl)cc45)C3)sc2c1 | > 64 | 0.5 | 4.6 (≈ 11.3 µM) | 
47 | Clc1ccc2nc(N3CCc4c([nH]c5c(Cl)cccc45)C3)sc2c1 | > 16 | 16 |  | 
48 | NCC1CN(c2nc3ccc(Cl)cc3s2)Cc2[nH]c3ccc(Cl)cc3c21 (racemic) |  | 1 | 1.5 (≈ 3.72 µM) | 
49 | Clc1ccc2[nH]c3c(c2c1)CCN(c1nc2cccc(Cl)c2s1)C3 | 4 (≈ 10.7 µM) | 1 | 6.7 (≈ 17.9 µM) | 
50 | Cn1c(N2CCc3c([nH]c4ccc(Cl)cc34)C2)nc2ccccc21 |  | > 64 |  | 
